Paper PMC10839871 (Heliyon, 2024)
Like-named read-outs stand apart in the source and are kept apart here.

Experiments:
[1] = DPPH free radical scavenging assay
[2] = Ferric reducing antioxidant power
[3] = ref 27 (Djouahri et al., 2015); cited from earlier work
[4] = target: Porcine pancreatic elastase (Sus scrofa, UniProt P00772); assay: Anti-elastase activity; format: biochemical
In short: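 Porcine pancreatic elastase stock at 3.33 mg/mL in sterile water. Test sample (3–0.046 mg/mL), Tris–HCl buffer (pH 8) and enzyme pre-incubated 15 min. N-succinyl-Ala-Ala-Ala-p-nitroanilide substrate (1.6 mM solution) added, then 20 min at 37 °C. A400 read immediately. Inhibition % from blank-corrected sample versus buffer+enzyme absorbance. EGCG positive control. Run in triplicate, mean ± SD.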

Pseudomonas aeruginosa = assay: MIC / bacterial growth, broth microdilution; format: cell-based; conditions: standard antibiotic
In short: (§1)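 Ampicillin (10 to 0.078125 mg/mL) as reference in Mueller–Hinton broth microdilution. Wells inoculated with fresh overnight suspension adjusted to OD600 0.6; uninoculated and drug-free growth controls included. Incubated 18 h at 37 °C, aerobic, shaking at 150 rpm. Growth checked visually and spectrophotometrically. MIC taken as lowest concentration preventing visible growth. Triplicate.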

Staphylococcus aureus = assay: MIC / bacterial growth, broth microdilution; format: cell-based; conditions: standard antibiotic
In short: as §1

Enterococcus faecalis = assay: MIC / bacterial growth, broth microdilution; format: cell-based; conditions: standard antibiotic
In short: as §1

Chain of Porcine pancreatic elastase (P00772 27-266): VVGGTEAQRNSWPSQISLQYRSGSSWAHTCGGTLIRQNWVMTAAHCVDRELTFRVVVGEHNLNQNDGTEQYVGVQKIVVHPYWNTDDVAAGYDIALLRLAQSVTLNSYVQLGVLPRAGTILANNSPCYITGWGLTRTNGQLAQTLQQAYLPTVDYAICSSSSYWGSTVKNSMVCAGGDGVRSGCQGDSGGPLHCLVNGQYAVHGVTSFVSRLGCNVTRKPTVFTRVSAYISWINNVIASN

In the case of O=c1c(O)c(-c2ccc(O)c(O)c2)oc2cc(O)cc(O)c12 [Quercetin], the “DPPH IC50” value [1] is reported as 5.36 ± 0.25 µg/mL and the FRAP [2] is reported as 16.60 ± 0.64 mM of FeSO4/g Extract.
For Cc1cc(C(C)(C)C)c(O)c(C(C)(C)C)c1 [BHT], the “DPPH IC50” value [3] is given as 33.89 ± 0.16 µg/mL.
In the case of O=C(O[C@@H]1Cc2c(O)cc(O)cc2O[C@@H]1c1cc(O)c(O)c(O)c1)c1cc(O)c(O)c(O)c1 [EGCG, epigallocatechin gallate], the “Elastase IC50” value [4] is reported as 92.00 ± 3.1 µg/mL.
With O=C1O[C@H]([C@@H](O)CO)C(O)=C1O [Ascorbic acid] the “ABTS IC50” value (ABTS assay) was 21.7 ± 0.29 µg/mL.
In the case of CC1(C)S[C@@H]2[C@H](NC(=O)[C@H](N)c3ccccc3)C(=O)N2[C@H]1C(=O)O [ampicillin], the “Concentration that completely inhibited the bacterial growth” value (Pseudomonas aeruginosa) is reported as 0.3125 mg/mL, the “Concentration that completely inhibited the bacterial growth” value (Staphylococcus aureus) is reported as 0.3125 mg/mL and the “Concentration that completely inhibited the bacterial growth” value (Enterococcus faecalis) is reported as 0.3125 mg/mL.
For COc1ccc(O)c(C(C)(C)C)c1 [BHA], the “DPPH IC50” value [3] is given as 24.73 ± 0.11 µg/mL.
